What was measured:
Format in all cases: biochemical
LDHA [1] = molecular target: T1, LDHA (Lactococcus cremoris, UniProt A2RKA4); assay: inhibition of NADH-coupled activity; settings: inhibitor; both reaction directions; 1 mM FBP, pH 7.0, 30 °C
T1 sequence (A2RKA4 1-325): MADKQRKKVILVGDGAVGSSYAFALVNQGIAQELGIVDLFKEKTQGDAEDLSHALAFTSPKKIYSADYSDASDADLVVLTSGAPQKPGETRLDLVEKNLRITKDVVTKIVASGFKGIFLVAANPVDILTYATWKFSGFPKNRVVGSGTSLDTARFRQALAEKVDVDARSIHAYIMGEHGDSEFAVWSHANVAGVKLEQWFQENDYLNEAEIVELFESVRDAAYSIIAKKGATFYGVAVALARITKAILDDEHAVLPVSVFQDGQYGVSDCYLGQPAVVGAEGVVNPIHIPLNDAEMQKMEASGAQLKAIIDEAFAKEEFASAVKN

LDHA [2] = molecular target: T1, LDHA; assay: inhibition of NADH-coupled activity; settings: read-out: % remaining rate at 8 mM
LDHA [3] = molecular target: T1, LDHA; assay: activation of NADH-coupled activity; settings: 200 µM, allosteric activator, Tris-maleate pH 7.0, 30 °C
Summary of the method: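 Recombinant His-tagged LDHA from L. lactis MG1363, expressed in E. coli Transetta (DE3) (0.5 mM IPTG, 30 °C, 4 h) and purified on Ni-NTA with imidazole elution. Pyruvate reduction was followed spectrophotometrically as the decrease in NADH absorbance at 340 or 380 nm, at 30 °C in 100 mM Tris–maleate pH 7.0, with about 40–200 ng/ml enzyme; 1 unit = 1 μmol/min.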

FNI = molecular target: T2, FNI (Lactococcus cremoris, UniProt A2RID7); assay: 1H NMR of product after […] h; settings: 5 mM MgCl2, 10 μM FMN, 5 mM NADH, 2 mM DTT, pH 7.0, 30 °C
T2 sequence (A2RID7 1-349): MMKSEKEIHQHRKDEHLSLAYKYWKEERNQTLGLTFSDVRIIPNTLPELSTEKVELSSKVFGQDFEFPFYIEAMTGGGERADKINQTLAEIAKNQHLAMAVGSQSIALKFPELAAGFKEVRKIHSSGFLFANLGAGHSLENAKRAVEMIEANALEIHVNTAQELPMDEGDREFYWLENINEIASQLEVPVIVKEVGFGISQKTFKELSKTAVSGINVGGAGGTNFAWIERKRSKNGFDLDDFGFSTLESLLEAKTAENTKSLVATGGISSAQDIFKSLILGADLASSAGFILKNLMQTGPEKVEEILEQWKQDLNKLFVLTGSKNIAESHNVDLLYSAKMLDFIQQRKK

With `Nc1ncnc2c1ncn2[C@@H]1O[C@H](COP(=O)(O)OP(=O)(O)O)[C@@H](O)[C@H]1O` [ADP] the “inhibition of NADH-coupled activity” value (LDHA [1]) was “ADP was shown to be a more severe inhibitor”.
`Nc1ncnc2c1ncn2[C@@H]1O[C@H](COP(=O)(O)OP(=O)(O)OP(=O)(O)O)[C@@H](O)[C@H]1O` [ATP] was tested, and the remaining activity at 8000 µM (LDHA [2]) was over 80%.
With `O=P(O)(O)OC[C@H]1OC(O)(COP(=O)(O)O)[C@@H](O)[C@@H]1O` (some centres unmarked) [FBP] the “Pyruvate reduction (%)” value (LDHA [3]) was 66 ± 4.7%.
In the case of `C=C(C)CCOP(=O)(O)OP(=O)(O)O` [IPP], the “1H NMR of product after 15 h” value (FNI) was “conversion of IPP to dimethylallyl diphosphate was observed”.
For `CC(C)=CCOP(=O)(O)OP(=O)(O)O` [dimethylallyl diphosphate], the “1H NMR of product after 15 h” value (FNI) was “appearance of signals for dimethylallyl diphosphate”.
